For orientation: pKa means the negative logarithm of the acid dissociation constant.

The source made the active and inactive calls. The rule behind the calls is not given here.

These results are taken from ChEMBL document CHEMBL3244167, “Lysosomotropic agents. 1. Synthesis and cytotoxic action of lysosomotropic detergents” (J Med Chem, 1979).

Data set [1] can be described thus: Cytotoxicity against mouse peritoneal macrophages assessed as LDH release at 100 ug/ml after 24 hrs (reference value: 4 to 9 %). The format is functional, Peritoneal macrophage cell. In general terms: LDH leaks from cells whose membrane has failed.
Data set [2] deals with Raji. The data set can be described thus: Cytotoxicity to human Raji cells at 10 ug/ml after 3 days. The format is functional, cell-based.
Data set [3] concerns P815. Description: Induction of cell death in mouse P815 cells assessed as [51Cr] release at 50 ug/ml at 5 hrs. The format is functional.
Data set [4] relates to P815. The data set can be described thus: Induction of cell death in mouse P815 cells assessed as [51Cr] release at 25 ug/ml at 5 hrs. The format is functional.
In data set [5] the test system is P815. The data set can be described thus: Induction of cell death in mouse P815 cells assessed as [51Cr] release at 75 ug/ml at 5 hrs. The format is functional.
For data set [6], the system named is MRC5. Description: Cytotoxicity to human MRC5 cells at 10 ug/ml after 3 days. The format is functional, cell-based.
The subject of data set [7] is P815. The data set can be described thus: Induction of cell death in mouse P815 cells assessed as [51Cr] release at 100 ug/ml at 5 hrs (reference value: 10%). The format is functional.
Data set [8] deals with Raji. Description: Cytotoxicity to human Raji cells. The format is functional, cell-based.
In a further data set the test system is RK13. The data set can be described thus: Cytotoxicity to rabbit RK13 cells. The format is functional, cell-based. The following applies: Oryctolagus cuniculus.
Data set [9] has as its system Peritoneal macrophage cell. Description: Induction of large vacuole formation in mouse peritoneal macrophages at 10 to 25 ug/ml. The format is functional, cell-based.
The test system of another data set is WI-38. The data set can be described thus: Cytotoxicity to human W138 cells. The format is functional, cell-based.
In data set [10] the test system is MRC5. The data set can be described thus: Cytotoxicity to human MRC5 cells. The format is functional, cell-based.
The test system of data set [11] is Peritoneal macrophage cell. Description: Induction of cell death in mouse peritoneal macrophages at 50 ug/ml. The format is functional, cell-based.
Data set [12] relates to Mus musculus. The data set can be described thus: Toxicity in mouse at 500 mg/kg, ip after 10 days. The note with it: in vivo, 240 h. On the set-up: dose 500 mg/kg, route intraperitoneal. The format is organism-based. Put shortly:
(§1)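 Mice dosed ip; observed for 10 days.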

Data set [13] concerns Raji. Description: Cytotoxicity to human Raji cells at 40 ug/ml after 3 days. The format is functional, cell-based.
The nature of data set [14]: Cytotoxicity against mouse peritoneal macrophages assessed as […] at 0.75 mM after 24 hrs (reference value: 10 %). The format is functional, Peritoneal macrophage cell. Put shortly:
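Thioglycolate-stimulated mouse peritoneal macrophages, 2-4 × 10^6 cells/dish, in duplicate. Compound dosed from Me2SO solution at 1 µL/mL, final 0.750 mM; control Me2SO only. At 24 h, units of N-acetyl-β-D-glucosaminidase (lysosomal marker) and LDH (cytoplasmic marker) released into medium were measured, ±15%.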

Data set [15] relates to P815. Description: Induction of cell death in mouse P815 cells assessed as [51Cr] release at 27 ug/ml at 5 hrs. The format is functional.
Data set [16] relates to P815. The data set can be described thus: Induction of cell death in mouse P815 cells assessed as [51Cr] release at 3 ug/ml at 5 hrs. The format is functional.
In data set [17] the test system is P815. Description: Induction of cell death in mouse P815 cells assessed as [51Cr] release at 9 ug/ml at 5 hrs. The format is functional.
For data set [18], the system named is P815. The data set can be described thus: Induction of cell death in mouse P815 cells assessed as [51Cr] release at 1 ug/ml at 5 hrs. The format is functional.
A short description of data set [19]: Induction of cell lysis in ox RBC at 0.375 mM measured at 1 hr (reference value: 1.7 %). The format is cell-based, Bos taurus, Erythrocyte. The note with it: cattle, ox red blood cells; read-out: Activity.
Data set [20] is described as follows: Induction of cell lysis in ox RBC at 0.188 mM measured at 1 hr (reference value: 1.7 %). The note with it: cattle, ox red blood cells; read-out: Activity. The format is cell-based, Bos taurus, Erythrocyte.
The nature of data set [21]: Induction of cell lysis in ox RBC at 0.188 mM measured at 4 hrs (reference value: 1.8 %). The format is cell-based, Bos taurus, Erythrocyte. The note with it: cattle, ox red blood cells; read-out: Activity.
The nature of data set [22]: Induction of cell lysis in ox RBC at 0.375 mM measured at 4 hrs (reference value: 1.8 %). The format is cell-based, Bos taurus, Erythrocyte. The following applies: cattle, ox red blood cells; read-out: Activity.
The next data set relates to HeLa. The data set can be described thus: Cytotoxicity to human HeLa cells at 100 ug/ml after 24 hrs. The format is functional, cell-based.
A short description of data set [23]: Induction of cell lysis in rabbit RBC at 0.188 to 0.375 mM measured at 1 to 4 hrs. The format is cell-based, Oryctolagus cuniculus. The following applies: erythrocyte, 375 µM.
For data set [24], the system named is Peritoneal macrophage cell. Description: Induction of cell death in mouse peritoneal macrophages at 25 ug/ml. The format is functional, cell-based.
Data set [25] deals with Peritoneal macrophage cell. Description: Induction of large vacuole formation in mouse peritoneal macrophages at 5 ug/ml. The format is functional, cell-based.
In data set [26] the test system is Mus musculus. The data set can be described thus: Toxicity in mouse at 250 mg/kg, ip after 10 days. The following applies: in vivo, 240 h. The format is organism-based. On the set-up: dose 250 mg/kg, route intraperitoneal. Put shortly:
as §1

`Cn1ccnc1` [1-METHYLIMIDAZOLE] had a pKa in the data set “physchem” of 7.
For `CCCCCCCCCCCCCCCCCCNCC(F)(F)F`, the Activity in [1] is given as 5%. The molecule also returned a pKa in the data set “physchem” of 4.7.
Consider `CCCCCCCCCCCCN1CCOCC1`, for which the outcome in the data set with Raji [2] and in the data set with MRC5 [6] was Active. The Activity with P815 [3] is recorded as 14%; in the data set with P815 [4], 13%; in the data set on P815 [5], 15%; in the data set with P815 [7] it was 85%. This molecule displayed a pKa in the data set “physchem” of 7.6.
In the data set “physchem”, `CCCCCCCCCCCCCc1ccccn1` yielded a pKa of 5.6.
On the same count and under the same terms, in the case of `Cc1ccncc1` it was 6.
`CCCCCCCCCCCCCc1ccncc1`: the result (in the data set with Raji [8]; with RK13; in data set [9]; with WI-38; with MRC5 [10]; in [11]) was Active. Further, the result with Raji [13] was Active. Moreover, in “physchem”, the pKa was 5.9. The values for the Activity in the data set with P815 [7] and in the data set on Mus musculus [12] were 10% and “Non-toxic”, respectively.
Consider `CCCCCNCC(F)(F)F`, for which the figures for the Activity in data set [1] and in data set [14] were 4% and 14%, respectively.
`CCCCCCCCCCCCn1ccnc1`: the Activity worked out at 94% with P815 [3]; 93% in the data set with P815 [15]; 11% in the data set with P815 [16]; 11% in the data set on P815 [17]; 10% with P815 [18].
As to `CCCCCCCCCCNCC(F)(F)F`, the Activity in data set [1] is on record as 12%; in [14], 32%.
For `CCCCCCCCCCCCCCNCC(F)(F)F`, in that order: 5% and 25%.
Consider `CCCCCCCCCn1ccnc1`, for which the pKa in “physchem” turned out to be 6.6.
As for `CCCCCCCCCCCCN` [DODECYLAMINE], the hemolysis at 1 h, 375 µM in data set [19] came out at 100%. Also, in [20], the hemolysis at 1 h, 188 µM is 100%. Besides, the hemolysis at 4 h, 188 µM in data set [21] was determined as 100%. In data set [22], the hemolysis at 4 h, 375 µM is 100%.
As to `CCCNCC(F)(F)F`, the Activity in [1] came to 10%.
Regarding `CCCCCCCCCCCCNCC(F)(F)F`, in data set [19], the hemolysis at 1 h, 375 µM was found to be 5.2%. The Activity in [1] is recorded as 10%; with P815 [7], 21%; in [23] it was “Non-toxic”; with Mus musculus [12] it was “Non-toxic”; in data set [14], 27%. The outcome (in the data set on Raji [8]; in the data set on RK13; with WI-38; in the data set on MRC5 [10]; in the data set on HeLa; in data set [24]) was Active. The outcome (in the data set with Raji [13]; in data set [25]) was Active. For the same molecule, the hemolysis at 1 h, 188 µM in data set [20] was 4.2%. Besides, the hemolysis at 4 h, 188 µM in [21] amounted to 7.3%. For the same molecule, the pKa in “physchem” was determined as 5.5. Besides, in data set [22], the hemolysis at 4 h, 375 µM came out at 6.5%.
Turning to `CNCC(F)(F)F`, the pKa in the data set “physchem” was determined as 6.
In the case of `CCCCCCCCNCC(F)(F)F`, the Activity came out at 7% in data set [1] and 19% in [14]. This molecule also came in with a pKa in the data set “physchem” of 5.9.
The molecule `CCCCCCCCCCCCNCC(F)F` yielded a pKa in the data set “physchem” of 7.5. Moreover, the figures for the Activity in the data set with P815 [7], with Mus musculus [12] and in the data set on Mus musculus [26] were 45%, “Toxic” and “Non-toxic”, respectively.
For `CCCCCCCCCCCCCCCCNCC(F)(F)F`, the Activity in data set [1] was 63%. The same molecule had a pKa in “physchem” of 5.2.
